Bioassay records from PubChem BioAssay.
NPY Y1 blocker: antagonists of human neuropeptide Y receptor Y1 | P25929 | HEK293-CNG Y1 cells, membrane potential fluorescence; NPY at EC95, then isoproterenol | inhibition, % at 3.6 µM | 1% of 200,000 active | AID 1040;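 active = inhibition above the campaign mean inhibition of all tested compounds plus 3 SD, cut at about 20% in these data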
Target sequence (P25929 whole entry, looked up): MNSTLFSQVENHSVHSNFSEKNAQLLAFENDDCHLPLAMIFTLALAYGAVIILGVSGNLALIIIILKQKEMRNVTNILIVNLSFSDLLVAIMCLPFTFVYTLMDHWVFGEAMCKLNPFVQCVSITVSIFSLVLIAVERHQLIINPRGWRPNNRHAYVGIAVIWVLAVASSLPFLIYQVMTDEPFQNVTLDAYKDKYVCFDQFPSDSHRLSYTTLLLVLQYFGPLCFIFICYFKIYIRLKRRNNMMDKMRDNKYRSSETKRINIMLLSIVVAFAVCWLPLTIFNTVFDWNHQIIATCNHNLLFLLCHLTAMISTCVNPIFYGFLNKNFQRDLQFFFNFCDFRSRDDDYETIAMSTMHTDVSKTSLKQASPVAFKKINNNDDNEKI
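System: HEK293 cells with Y1 receptor plus CNG channel / Probe or stimulus: NPY 25 nM then isoproterenol 1 µM plus Ro 20-1724 25 µM / Compound: one concentration, 3.6 µM, in 0.4% DMSO / Schedule: compound incubation 1 h at room temperature, readout 45 min post-stimulation / Measured by: membrane potential fluorescence / Read-out: % inhibition of NPY effect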
NPY Y2 blocker: blocks the human neuropeptide Y Y2 receptor | inhibition, % at 2.7 µM | AID 793 | P49146 | 0.99% of 140,000 active | NPY-Y2 expressing cells, antagonist mode; in the data active = inhibition above about 17%
NPY-Y1 PAM-ag: potentiators or agonists of human neuropeptide Y receptor Y1; NPY-Y1 expressing cells, potentiator/agonist activation; 0.37% of 220,000 active; activation, % at 3.6 µM; AID 1304; P25929; in the data active = activation above about 33%, passing the limit was not always enough;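 also: cells stimulated with NPY at EC10 then isoproterenol at EC100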
NPY-Y2 PAM-ag: potentiates or activates human NPY-Y2 receptor | 0.45% of 220,000 active | P49146 | cells expressing NPY-Y2, potentiator/agonist read-out | AID 1359 | activation, % at 3.6 µM; in the data active = activation above about 27%;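 also: cells stimulated with NPY near EC25 plus isoproterenol at EC100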
Of the large screens only hits and unclear results are named; the others gave an inactive call. Rows were chosen to be rich in hits. Some 1.9% of all compounds tested hit in one or more screens of this group.

COc1ccc(C(=O)C[n+]2cc(-c3ccc(OC)cc3)n3c2CCCC3)cc1	none (no result: NPY Y2 blocker)
COc1ccc(CNCCC(c2ccccc2)c2ccc3c(c2)OCO3)cc1 (stereo not given)	NPY Y1 blocker 34, NPY Y2 blocker 17
O=C(NCc1ccccc1)C(c1ccccc1)N(Cc1ccc2c(c1)OCO2)C(=O)Cc1cccs1 (stereo not given)	none
Clc1ccc(-c2cc(COc3ccccc3)on2)cc1	none (no result: NPY Y2 blocker)
Cc1cccc(NC(=O)c2cc(-c3ccc(C)s3)nc3ccccc23)n1	NPY Y1 blocker 28, NPY Y2 blocker 23
Cn1c(=N)n(CC(O)c2cccc3ccccc23)c2ccccc21 (stereo not given)	NPY Y1 blocker 34, NPY Y2 blocker 24
Cc1ccc(S(=O)(=O)NCCNc2ccc([N+](=O)[O-])cc2C(F)(F)F)cc1	NPY-Y2 PAM-ag 35
COc1ccc(OC)c(-c2[nH]nc3c2C(c2ccco2)C(C#N)=C(N)O3)c1 (stereo not given)	NPY Y1 blocker 48, NPY Y2 blocker 28
O=C(O)CSc1nc(-c2ccc(Cl)cc2)nc2c1oc1ccccc12	none
CC(C)(C)NCC(O)COc1ccc(Br)cc1 (stereo not given)	NPY-Y1 PAM-ag 108, NPY-Y2 PAM-ag 97 (no result: NPY Y2 blocker)
Cc1nn(-c2ccc(F)cc2)c2sc(C(=O)O)cc12	NPY Y1 blocker 23, NPY Y2 blocker 19
Cc1cc(C)n(-c2nc(SCCN(C)C)c3c4c(sc3n2)COC(C)(C)C4)n1	NPY Y1 blocker 147, NPY Y2 blocker 78
CC(C)(CO)NCC(O)COc1ccc2c(c1)CCC2 (stereo not given)	NPY-Y1 PAM-ag 101, NPY-Y2 PAM-ag 88
Cc1ccc(NC(=O)C23CCC(C)(C(=O)[C@H]2Br)C3(C)C)cc1 (stereo not given in full)	none (no result: NPY Y1 blocker, NPY Y2 blocker)
Brc1ccc(Cn2c(-c3ccc(Br)o3)nc3ccccc32)o1	NPY Y1 blocker 29, NPY Y2 blocker 29
Cc1cccc(OCC(O)Cn2c(=N)n(CCN3CCCCC3)c3ccccc32)c1 (stereo not given)	NPY Y1 blocker 57, NPY Y2 blocker 84
Cc1ccnc(NC(=O)CCC2CCCCC2)c1	NPY Y1 blocker 23, NPY Y2 blocker 20
CN(C(=O)COC(=O)c1ccc2[nH]c3c(c2c1)CCCC3)C1CCS(=O)(=O)C1 (stereo not given)	none (no result: NPY Y2 blocker)
O=C(O)/C=C/C(=O)Nc1ccc(Cc2ccc(NC(=O)/C=C/C(=O)O)cc2)cc1	none (no result: NPY Y1 blocker, NPY Y2 blocker)
O=C(Nc1ccccc1)c1ccccc1NS(=O)(=O)c1ccc(Cl)s1	none
CC1=CS(=O)(=O)CC1SC(=S)N(C)C1CCS(=O)(=O)C1 (stereo not given)	none (no result: NPY Y2 blocker)
Cc1ccccc1/C=C1\SC(=S)N(/N=C/c2cc([N+](=O)[O-])ccc2O)C1=O	none (no result: NPY Y2 blocker)
CC(=O)Nc1nc2ccc(-c3nc4ccccc4o3)cc2s1	NPY-Y1 PAM-ag 46, NPY-Y2 PAM-ag 37
Cc1c(NC(=O)c2ccc(-c3ccc([N+](=O)[O-])cc3Cl)o2)c(=O)n(-c2ccccc2)n1C	none (no result: NPY Y2 blocker)
CC(C)(C)n1nnnc1C(c1cccs1)N(Cc1ccccc1)Cc1ccco1 (stereo not given)	NPY Y1 blocker 27, NPY Y2 blocker 20
CCN(CC)c1ccc(N=Nc2nn(C)c(C)c2[N+](=O)[O-])cc1	none
Cc1ccc([N+](=O)[O-])c(OCC(O)CNC(C)(C)C)c1 (stereo not given)	NPY-Y1 PAM-ag 113, NPY-Y2 PAM-ag 105 (no result: NPY Y1 blocker, NPY Y2 blocker)
O=S(=O)(Nc1ncn[nH]1)c1ccc2ccccc2c1	none
CCOC(=O)c1oc2cccc(OCC(O)CNC(C)C)c2c1C (stereo not given)	NPY-Y1 PAM-ag 111, NPY-Y2 PAM-ag 105
COc1ccc(OCC(O)Cn2c(=N)n(CCN3CCCCC3)c3ccccc32)cc1 (stereo not given)	NPY Y1 blocker 34, NPY Y2 blocker 19
CCc1ccc(N(C(=O)c2csnn2)C(C(=O)NC(C)(C)CC)c2cccnc2)cc1 (stereo not given)	none (no result: NPY Y2 blocker)
CCCn1c(=N)n(CC(O)c2ccc(C)cc2)c2ccccc21 (stereo not given)	none (no result: NPY Y1 blocker, NPY Y2 blocker)
CCCCOc1ccc(C(=O)NC)cc1	none
Cc1ccsc1/C=N/NC(=O)c1ccncc1	none (no result: NPY Y2 blocker)
O=C(/C(=N\Nc1ccc(Br)cc1)Sc1nnnn1-c1ccccc1)c1ccccc1	none
Cc1ccc(Cn2ncc3c(N4CCN(c5ccccc5C)CC4)ncnc32)cc1	NPY Y1 blocker 27
COC(=O)CNC(c1ccccc1)c1cc(C)ccc1NC(=O)CNC(=O)OCc1ccccc1 (stereo not given)	NPY Y1 blocker 29, NPY Y2 blocker 38
CN(C1=C(NC(=O)c2ccc(Cl)cc2)C(=O)c2ccccc2C1=O)c1ccccc1	NPY-Y1 PAM-ag 56, NPY-Y2 PAM-ag 72
COc1cc2c(cc1OC)-c1cc(NC3CC3)nc(=O)n1CC2	none
Cc1cc(NC(=O)c2cc(-c3ccc(C)s3)nc3ccccc23)no1	none
O=C(c1ccc(S(=O)(=O)NCC2CCCO2)cc1)N1CCN(c2cccc(Cl)c2)CC1 (stereo not given)	none (no result: NPY Y2 blocker)
OC(c1cc(C(F)(F)F)nc2c(Cl)cc(Cl)cc12)C1CCCCN1 (stereo not given)	NPY-Y1 PAM-ag 66, NPY-Y2 PAM-ag 62 (no result: NPY Y1 blocker, NPY Y2 blocker)
CC(=O)Nc1ccc(S(=O)(=O)NCC(=O)NC(C)c2ccc(S(N)(=O)=O)cc2)cc1 (stereo not given)	none (no result: NPY Y1 blocker, NPY Y2 blocker)
CSc1ccc(C(=O)C2CCCN(S(=O)(=O)c3c(C)noc3C)C2)cc1 (stereo not given)	none (no result: NPY Y2 blocker)
CCc1cccc2c(C(=O)CN3C(=O)NC(C)(c4cccc5ccccc45)C3=O)c[nH]c12 (stereo not given)	NPY-Y1 PAM-ag 43, NPY-Y2 PAM-ag 37 (no result: NPY Y2 blocker)
COc1ccc(-n2c(-c3cc(-c4ccccc4)sc3N)n[nH]c2=S)cc1	none (no result: NPY Y1 blocker, NPY Y2 blocker)
COC(=O)CSc1nnc(CNC(=O)c2cc(OC)cc(OC)c2)n1-c1ccc(F)cc1	none (no result: NPY Y2 blocker)
S=c1[nH]nc(COc2ccccc2)n1/N=C/c1ccncc1	none (no result: NPY Y2 blocker)
CCOC(=O)c1ccc(N2C(=O)C3CC=C(C)CC3C2=O)cc1 (stereo not given)	NPY Y1 blocker 25
COc1ccc(NS(=O)(=O)c2cccc(NC(=O)c3ccc(Cl)nc3)c2)cc1	none (no result: NPY Y2 blocker)
Cn1nc(C(F)(F)F)c(-c2ccc(F)cc2)c1NC(=O)c1ccco1	none (no result: NPY Y1 blocker, NPY Y2 blocker)
COc1cc(C(C(=O)NC2CCCCC2)N(Cc2cccs2)C(=O)Cc2c[nH]c3ccccc23)cc(OC)c1OC (stereo not given)	NPY-Y2 PAM-ag 32
COc1ccc(C2=Nc3ccc(C)cc3C(c3ccccc3)N2CC(=O)NN)cc1 (stereo not given)	none (no result: NPY Y2 blocker)
COC(=O)CSc1nc2ccc(NC(=O)c3ccccc3C(=O)N3CCOCC3)cc2s1	NPY-Y1 PAM-ag 109, NPY-Y2 PAM-ag 95
COCCCNC(=O)CN(c1cc(Cl)ccc1OC)S(C)(=O)=O	none (no result: NPY Y2 blocker)
c1ccc(CCCCNCC2COc3ccccc3O2)cc1 (stereo not given)	NPY Y1 blocker 20 (no result: NPY Y2 blocker)
COC(=O)c1ccc(COc2ccccc2/C=N/O)o1	none (no result: NPY Y1 blocker, NPY Y2 blocker)
CN(C)C(=O)C(=O)c1cccn1-c1cccc(Cl)c1C#N	none (no result: NPY Y2 blocker)
O=C(/C=C/c1ccco1)Nc1ccccc1C(=O)Nc1cccc(C(=O)O)c1	NPY-Y1 PAM-ag 48, NPY-Y2 PAM-ag 43 (no result: NPY Y1 blocker, NPY Y2 blocker)
Cc1ccc(NC(=O)CSc2nc3ccccc3c(=O)n2CCCN2CCCCC2)cc1C	NPY Y1 blocker 38, NPY Y2 blocker 34
CCCOC(=O)c1ccc(NC(=O)c2ccccc2OC)cc1	NPY Y1 blocker 21 (no result: NPY Y2 blocker)
O=C(O)CCC(=O)c1ccc2c(c1)OCCO2	NPY Y1 blocker 29, NPY Y2 blocker 18
NC(=O)C(c1ccccc1)C1CCCC1 (stereo not given)	none
